Measured values reported in the EternaBench riboswitch data.

System: MS2 coat protein
Test: apparent Kd, MS2 coat protein; higher = weaker binding; RNA-MaP array; FMN 200 µM where present
Procedure, shortened: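 Each design was made on Illumina sequencing-chip clusters by stalled E. coli RNA polymerase and titrated with SNAP-549-labelled MS2 coat protein from 0.7 or 1.5 nM, doubling to 3 µM, in the absence and then the presence of constant ligand. The buffer was 100 mM Tris-HCl pH 7.5, 80 mM KCl, 4 mM MgCl2, BSA, DTT, yeast tRNA and Tween-20. The apparent Kd is the median of filtered per-cluster fits of binding curves, with green signal normalised to red-channel RNA signal and control-cluster median Fmax.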

[1] = designed as: ON switch for flavin mononucleotide, no ligand
[2] = ligand present: flavin mononucleotide, designed as: ON switch for flavin mononucleotide
[3] = designed as: OFF switch for flavin mononucleotide, no ligand
[4] = ligand present: flavin mononucleotide, designed as: OFF switch for flavin mononucleotide

Sequence	apparent Kd [1] [nM]	apparent Kd [2] [nM]	apparent Kd [3] [nM]	apparent Kd [4] [nM]
GAGUUUACGUUUGUCACUUUGCGAGAGGAUAUGGAAAACUUGACAUGAGGAUCACCCAUGUUUUAUCAGAAGGCUCGAGUACGA	10.2	6.09		
GAUAGACAUGAGGAUCACCCAUGUGAGGAUAUGCGUACGUUGUCCGUAGGCGACGUGCGCAGAAGGCGCGAGGU			55.9	88.3
GAUAGAGAGCAGGAUAUCUUGGGUAAGUAUCGUAGAGAAGGGCUCACAUGAGGAUCACCCAUGUGGUCCUAGAU			12.7	29.5
GAUAGGACAGAGAAGGACAUAGCUAGAGAUACUAGCAUAAGAACCUUCACAUGAGGAUCACCCAUGUAGGAUAUCUGUCCUAUC			3.74	4.85
GAUAGGACAGAGAAGGACGUAGCUAGAGAUACUAGCAUAAAGGUCCAAACAUGAGGAUCACCCAUGUAGGAUAUCUGUCCUAUC			6.47	6.92
GAUCAACAUGAGGAUCACCCAUGUGAGGAUAUGAUACUAUGUACUUCGGUACAUAGUAUCAGAAGGCAUAUGAA			56.7	98.5
GAUCAACAUGAGGAUCACCCAUGUGAGGAUAUGAUACUAUGUACUUCGGUACAUAGUAUCAGAAGGCAUAUUGA			54.8	41.9
GAUCACUCUGUGAGGAUAUGAGGGCUCUUAGAGUAUCAGAAGGCACAUGAGGAUCACCCAUGUAUUCCGUUCUA			42.5	259
GAUCAUGCAGGAUAUACAUUAACCAUGAAAACAUGGUUGUAACAUGAGGAUCACCCAUGUAGAAGGGCAUGAUC			14.2	21.3
GAUCUGGCAGGAUAUACAUGAGGAUCACCCAUGUGCGAGCUAGCGAAAGCUAGCUCAGGUAGAAGGGUCAGAUC			12.7	15.5
GAUGAGAGAGGAUAUACAUGAGGAUCACCCAUGUAAUUUUCGGACAUGGAAGCCUGAUGUAGAAGGCUCGCAUG			78.5	38.6
GAUGAGGUAGGAUAUACGAGAAGAUAGGGUAGAUAGAUAACACAUGAGGAUCACCCAUGUAGAAGGACCAGUAG			34.5	79.8
GAUUAACAUGAGGAUCACCCAUGUGAGGAUAUUGACUUGCUCACUUUCCCAUUCGAGUCGAGAAGGCGCAUCUU			28.7	29
GAUUACAUGAGGAUCACCCAUGUACAGGUGAUUCUCGGUACGAGAAGGGCGGAGGGUCACCACACGCAGGAUAUCGAGCAAAGG			231	65.4
GAUUCACAUGAGGAUCACCCAUGUGAGGAUAUAGUGCAGGAGGUGGAUGCCCGCCUCUCUAGAAGGCACACGGG			21.9	24.5
GAUUGACAUGAGGAUCACCCAUGUGAGGAUAUCGGCUGGACCGUGUUGGCUUGCCUUUCGAGAAGGCGCAUAGG			37.7	42
GAUUGUUUUUAGAAGGUGCCGACGAGAGUCGCAACAUGAGGAUCACCCAUGUGUCGGUGACGACGCAAGGAUAUGGAGGUGGUU	174	79.8		
GCAAAGCCUGACAUGAGGAUCACCCAUGUUAGAUUGUUAUGUCAGGAUAUUGUCUAGCAACUAGACAAGAAGGGAUGCUCUGCG	744	215		
GCAAAGCCUGACAUGAGGAUCACCCAUGUUAGAUUGUUAUGUCAGGAUAUUGUCUAGCAACUAGACAAGAAGGGAUGCUUUGCU	369	27.6		
GCAAUAGCAUGAGGAUAUGUUGGAGUUUAGACAGCAGAAGGCAUGUCAUAAGACAUGAGGAUCACCCAUGUAGUUACAAUGGCA	22.6	11.5		
GCACAUGGCAUAGGAUAUAGAACUAUACUUUAUAUAGGUAGUUACACUUAACUAGAAGGAUGAUACAUGAGGAUCACCCAUGUA	16.8	14.5		
GCACCUUUAUUUGAACCGAUACGAACAUGAGGAUCACCCAUGUAGGAUAUGCUUAAAGUUGUGUUGCAGAAGGACAUUUAGUGC			8.76	8.31
GCACGAGACUAAGGAUAUGAUGUACCUAUAUGUGACAUGAGGAUCACCCAUGUGGUAAGUAUGAUUCAGAAGGUAGAGACGUGC	28.2	20.6		
GCACGCUGGCGAGGAUAUAGACAUGAGGAUCACCCAUGUGGCGCACAUCGGGCCCUAGUCCUCAGCUAGAAGGCGCCUGUGAUA			328	228
GCACGGAUGGUAGGAUAUCAUUGCGAUUAGCUAUGAGAAGGGCCACAUGAGGAUCACCCAUGUCCUCUAAUUAGCCUUCCGUGC			101	101
GCACUGGAUGUAGGAUAUCAGGACGAUAAGUCCUGAGAAGGACAUGAGGAUCACCCAUGUAACUCAUAACCAGUGCAUAAUAUA			15	24.8
GCACUGGAUGUAGGAUAUCAGGACGAUAAGUCCUGAGAAGGACAUGAGGAUCACCCAUGUCUAAUAAACCAGUGCUAUAAUAUA			14.4	18.9
GCACUUACGUUAGGAUAUGGAUCGGAAAACGAUCCAGAAGGAAUAUGGGAACAUGAGGAUCACCCAUGUUCCACAGACAAGUGC	43.3	25.9		

Sequence	apparent Kd [1] [nM]	apparent Kd [2] [nM]	apparent Kd [3] [nM]	apparent Kd [4] [nM]
GCACUUACGUUAGGAUAUGUAUCGGAAAACGAUACAGAAGGAAUAUGGGAACAUGAGGAUCACCCAUGUUCCUGAGACAAGUGC	46.5	26.4		
GCACUUAGAGUUGAACCGUUACUAACAUGAGGAUCACCCAUGUAGGAUAUGCUAAUAGUAUUGAAGCAGAAGGACACUAAGUGC			5.46	5.88
GCACUUAGAGUUGAACCGUUUCUAACAUGAGGAUCACCCAUGUAGGAUAUGCUAAUAGUAUUGAAGCAGAAGGACAAUAAGUGC			4.59	5.01
GCAGAGCUAGGAUAUGCUGGGCUGCAGUAAAAUGGUCACUCACAUGAGGAUCACCCAUGUAGAAGGAGCAGUGU			26.5	40
GCAGCAUAGUUUACUAACUGUUACAUGAGGAUCACCCAUGUUUAGGAUAUGGUCUGGAUUACAGGCCAGAAGGGAACAAGCUGC			14.6	12.3
GCAGCAUAUGCAGGAUAUCAGCACGUGUAGUGCUGAGAAGGGCACAUGAGGAUCACCCAUGUGAUCAAUUAAUAUAUAUGCUGC			6.36	16.4
GCAGCGCUUGACAUGAGGAUCACCCAUGUUAGAUUGUUAAGUCAGGAUAUAGUCUAGAAACUAGACUAGAAGGGAUUUGCUGCU	7.18	6.14		
GCAGCGUAUGUAGGAUAUCGGUCAGUUUCUGAUCGAGAAGGACAUGAGGAUCACCCAUGUAAAUUUCCGACUUUGUCGGGCUGC			7.04	8.73
GCAGCUAAUGCAGGAUAUCAGCACGUGUAGUGCUGAGAAGGGCACAUGAGGAUCACCCAUGUGAUCAAUUAAUUUUAAUGCUGC			29	159
GCAGGAUAAGUCAGGAUAUACCUAUGGAUACAUAGGUAGAAGGGACAUGAGGAUCACCCAUGUGCCUCGCCUGC			14.5	37.4
GCAGGUUAAGUCAGGAUAUACCUAUGGAUACAUAGGUAGAAGGGACAUGAGGAUCACCCAUGUGCCUCGCCUGC			17.7	69.3
GCAUCCAAAGUGAGGAUAUACCUCUGGAUACAGAGGUAGAAGGCACAUGAGGAUCACCCAUGUUACUAGGAUGC			12.9	17
GCAUCGCAUGUCAGGAUAUGCUGUACCUUGGUACAGCAGAAGGGACAUGAGGAUCACCCAUGUGCCUAUGAUGC			39.7	353
GCAUGACAUGUAGGAUAUCGAGCGCCGAGCGCUCGAGAAGGACAUGAGGAUCACCCAUGUAUUCCGAAUGAAUCAAGUCAUGCA			14.3	16.2
GCAUGCUAUGUCAGGAUAUACCUCUGGAUACAUAGGUAGAAGGGACAUGAGGAUCACCCAUGUCCUAAACAUGC			12.2	13.4
GCCAAGUCAGGAUAUACAUGAGGAUCACCCAUGUAGGACGCUAUUUUGAUCUUGGUAGGUAGAAGGGACAUGGG			24.2	21.2
GCCACAAGGGCAGGAUAUGAACUUAAUGGCAGUUUAGAAGGGUCACUCGUGGGUUAAAAUCACAUGAGGAUCACCCAUGUAUAG	664	84.7		
GCCACAGCAGGAUAUUCAAUAAUUCACAUGAGGAUCACCCAUGUCGAGCGAAAGCUCGAGGGAGAAGGGCUGUGGC			39.5	13.7
GCCAUCGCAUGAGGAUAUAAAAUUAUAAUUAAAUUAGAAGGCAUGUCAUAAGACAUGAGGAUCACCCAUGUAGUUAAGAUGGCA	483	132		
GCCAUCGCAUGAGGAUAUGCUCCCGUUUCGGGAGCAGAAGGCAUGUCAUAAGACAUGAGGAUCACCCAUGUAGCUAAGAUGGCA	310	12.1		
GCCAUCGCAUGAGGAUAUGCUCCCGUUUCGGGAGCAGAAGGCAUGUCAUAUGACAUGAGGAUCACCCAUGUAGCUAAGAUGGCA	576	17.5		
GCCAUCGCAUGAGGAUAUGCUCCGGUUUCCGGAGCAGAAGGUAUGUCAUAAGACAUGAGGAUCACCCAUGUAGUUAAGAUGGCA	252	30		
GCCAUCGCAUGAGGAUAUGGCACCGUUUCGGUGCCAGAAGGCAUGUCGAAUGACAUGAGGAUCACCCAUGUAGUUAAGAUGGCA	480	25.2		
GCCAUCGUAUGAGGAUAUGGCACCGAAACGGUGCCAGAAGGCAUGUCAAUUGACAUGAGGAUCACCCAUGUAUUAUCGAUGGCA	857	89		
GCCCAGCUAGGAUAUCGCACUGCAGACAUGAGGAUCACCCAUGUGAUGAGGUCUGAAUCCCGAGAAGGAGCAUGGA			17.8	41.7
GCCCUUCGAGGAUAUACAUGAGGAUCACCCAUGUCCGGAGUUCCGAGGCGGCCCAUAUGUAGAAGGCGAACUUU			43.4	67
GCCGAAAAUGUGAGGAUAUACCUAUGGAAACAUAGGUAGAAGGCACAUGAGGAUCACCCAUGUGUUUCAACGGC			21.5	107
